High-throughput results: PubChem, several laboratories
NadD inh: blocks S. aureus nicotinate mononucleotide adenylyltransferase; 360,000 compounds, 0.78% hits; purified NadD enzyme, colorimetric absorbance read-out; inhibition, % at 20 µM; AID 602399; in the data active means inhibition above about 26%
core dimer inh: blocks dimerization of HCV core protein; TR-FRET GST/Flag-core106 dimerization, 1536-well; inhibition, % at 5 µM; 300,000 compounds, 0.33% hits; AID 1899;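 active means inhibition above the mean of all tested compounds plus 3 SD, set per screening campaign, cut at about 45% in these data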
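Material: GST/Flag-tagged HCV core106 proteins. Incubation: 4 h, 22.5 °C incubation. Read-out basis: inhibition (%) from 671 over 617 nm ratio. Measured by: TR-FRET, excitation 340 nm, emission 617 and 671 nm.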
Myeloid diff MLP: promotes myeloid progenitor differentiation; calls only at 10 µM; ER-HoxA9 myeloid progenitors, lysozyme-GFP differentiation, flow cytometry; AID 624256; 360,000 compounds, 1% hits;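 active means normalized GFP-positive differentiation at or above the plate's own cutoff, the solvent-only control mean plus 3 SD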;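 further: cells exposed to compound for four days before flow analysis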
CTSL1 counter: counter-screen for PFM18AAP inhibitors: inhibitors of F. hepatica cathepsin L1; AID 1906; 300,000 compounds, 0.49% hits; recombinant F. hepatica cathepsin L1, Z-Leu-Arg-MCA fluorescence; inhibition, % at 5.96 µM;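 active means inhibition above the mean of all tested compounds plus 3 SD, set per screening campaign, cut at about 17% in these data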
PP5 inh: PP5 (human) phosphatase inhibition | inhibition, % at 6.7 µM | purified PP5c, OMFP substrate fluorescence | 320,000 compounds, 0.18% hits | AID 1987;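 active means inhibition above the campaign's mean inhibition across all tested compounds plus 3 SD, cut at about 9.5% in these data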
PP1 counter: PP1-alpha (human) inhibition in PP5 counter-screen | 320,000 compounds, 0.9% hits | inhibition, % at 6.7 µM | purified PP1alpha, OMFP fluorescence;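 active means inhibition above the mean inhibition of all tested compounds plus 3 SD, computed separately for each screening campaign, cut at about 15% in these data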
Target sequence (P62136 whole entry, looked up): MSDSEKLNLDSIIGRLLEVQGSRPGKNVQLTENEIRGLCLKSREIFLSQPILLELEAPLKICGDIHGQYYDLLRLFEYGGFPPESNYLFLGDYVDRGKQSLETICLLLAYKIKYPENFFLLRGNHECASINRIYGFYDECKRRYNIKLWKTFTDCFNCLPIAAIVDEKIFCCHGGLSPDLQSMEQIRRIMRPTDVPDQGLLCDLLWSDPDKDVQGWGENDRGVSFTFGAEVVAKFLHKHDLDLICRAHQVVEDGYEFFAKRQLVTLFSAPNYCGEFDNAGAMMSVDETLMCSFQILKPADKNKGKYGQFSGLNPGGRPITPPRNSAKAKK
PP1 inh confirm: human PP1 phosphatase inhibition, confirmation. shares compounds with PP1 counter. purified PP1alpha, OMFP substrate fluorescence. inhibition, % at 6.7 µM. 1,900 compounds, 52% hits. AID 2358;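 active means mean PP1 inhibition above a set limit taken from the earlier primary screen, cut at about 15% in these data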
PP5 inh counter: inhibits human PP5 phosphatase in PP1 counter-screen; shares compounds with PP1 counter; purified PP5c, OMFP fluorescence; inhibition, % at 6.7 µM; 1,900 compounds, 4% hits;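 active means mean PP5 inhibition over triplicate wells above about 9.5% taken from the earlier PP1 screen, limit read from the data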
Of the large screens only hits and unclear results are named; the others gave an inactive call (follow-up assays come after a bar, where shown). In the library only some 3.1% were active in any assay of this set; here they are far more common.

COc1ccc(C2CC(c3ccc(Br)cc3)=NN2C(=O)CSC2=NCCS2)cc1 (stereo not given)	PP1 counter 19.7 | PP1 inh confirm inactive | PP5 inh counter inactive
NNC(=O)Cn1c(SCc2ccccc2)nc2ccccc21	PP1 counter 18 | PP1 inh confirm inactive | PP5 inh counter inactive
O=C(O)c1cc(-c2ccc(N3CCOCC3)cc2)nn1-c1ccccc1Cl	PP1 counter 34 | PP1 inh confirm 38 | PP5 inh counter inactive
CCOc1ccc(NCc2nnc(SCC(=O)Nc3nc(-c4ccccc4)cs3)n2-c2ccccc2)cc1	PP1 counter 28 | PP1 inh confirm inactive | PP5 inh counter inactive
Cc1ccccc1OCC(=O)OCC(=O)NCc1ccco1	none
CCOC(=O)CSc1nnc(CNc2ccc(Cl)cc2)n1-c1ccccc1	none
COc1cccc(C(=O)Nc2cccc(C(=O)NC3=NN(c4c(Cl)cc(Cl)cc4Cl)C(=O)C3)c2)c1	PP1 counter 29 | PP1 inh confirm inactive | PP5 inh counter inactive
CCN1C(=O)c2ccc(C(=O)NCc3ccco3)cc2C1=O	none
CCCCN(C(=O)c1cccc(-n2cccc2)c1)c1c(N)n(Cc2ccccc2)c(=O)[nH]c1=O	core dimer inh 48, PP1 counter 34 | PP1 inh confirm inactive | PP5 inh counter inactive
O=C(Cc1csc(NC(=O)Nc2ccc(Cl)cc2)n1)NC1CCCC1	PP1 counter 24 | PP1 inh confirm 19 | PP5 inh counter inactive
Cc1ccc(S(=O)(=O)N2[C@@H](c3ccc(Cl)cc3)C(C(=O)O)=CC[C@H]2c2ccc(Cl)cc2)cc1	PP1 counter 21 | PP1 inh confirm inactive | PP5 inh counter inactive
COc1ccc(/C=N/Nc2cc(C)nc(-n3nc(C)cc3C)n2)cc1	PP1 counter 38.6 | PP1 inh confirm 49.7 | PP5 inh counter inactive
O=S(=O)(O)c1cccc2c(N=Nc3ccc(O)c4ncccc34)cccc12	PP1 counter 46.8 | PP1 inh confirm 18.9 | PP5 inh counter inactive
CN(c1ccccc1)S(=O)(=O)c1ccc(C(=O)Nc2nnc(C3=COCCO3)o2)cc1	PP1 counter 26 | PP1 inh confirm 15 | PP5 inh counter inactive
Cc1ccccc1Cc1c(C)nc2ncnn2c1C	none
O=C(Nc1ccccn1)c1ccc([N+](=O)[O-])cc1Cl	none
CCN1CCN(CCCNC(=O)c2ccc(/C=C3/Sc4ccccc4N(Cc4ccccc4F)C3=O)cc2)CC1	none
COc1ccc(N=Nc2ccc(O)c3ncccc23)cc1	NadD inh 40.3, Myeloid diff MLP inconclusive, PP1 counter 27.2 | PP1 inh confirm 26.1 | PP5 inh counter inactive
O=C(O)/C=C/C(=O)Nc1ccc(Oc2ccccc2)cc1	none
COc1ccc(S(=O)(=O)Nc2ccc(F)c(F)c2)cc1C(=O)N1CCOCC1	PP1 counter 22 (no result: Myeloid diff MLP) | PP1 inh confirm inactive | PP5 inh counter inactive
COc1cccc(N=Nc2ccc(O)c3ncccc23)c1	NadD inh 34.3, Myeloid diff MLP inconclusive, PP1 counter 26.9 | PP1 inh confirm 23.4 | PP5 inh counter inactive
COc1ccc2cc(OCC(=O)NNC(=O)Nc3ccc(C(C)=O)cc3)ccc2c1	PP1 counter 43 | PP1 inh confirm 41 | PP5 inh counter inactive
CCOC(=O)C1=C(c2ccccc2)NC(N)=NC1c1ccc(OCc2ccc(Cl)cc2)c(OC)c1 (stereo not given)	PP1 counter 25 | PP1 inh confirm 29 | PP5 inh counter inactive
O=C(c1ccccc1)c1ccc(N2CCOCC2)cc1	none (no result: core dimer inh, CTSL1 counter, PP5 inh, PP1 counter)
O=C(NC(=S)Nc1sc2c(c1C(=O)O)CCCC2)c1ccccc1	none
O=C(NCC1CCCCC1)c1cccc(-c2ccc(O)cc2)c1	Myeloid diff MLP inconclusive, PP1 counter 18 | PP1 inh confirm inactive | PP5 inh counter inactive
c1ccc(-c2nccc(-c3ccc(-n4cnc5ccccc54)cc3)n2)cc1	PP1 counter 18.1 | PP1 inh confirm 24.5 | PP5 inh counter inactive
C=C(C)C(=O)Nc1ccc2nn(-c3ccccc3O)nc2c1	none (no result: core dimer inh, CTSL1 counter, PP5 inh, PP1 counter)
CSc1nsc(SC)c1-c1ccc(Cl)cc1	none (no result: core dimer inh, CTSL1 counter, PP5 inh, PP1 counter)
O=C1C=CC(=O)N1c1ccccc1N1C(=O)C=CC1=O	none (no result: core dimer inh, CTSL1 counter, PP5 inh, PP1 counter)
Cc1ccccc1NS(=O)(=O)c1ccc(F)cc1	none
COc1ccc(/C=C2\N=C(c3c(-c4ccccc4)noc3C)OC2=O)cc1OC	PP1 counter 19.1 | PP1 inh confirm inactive | PP5 inh counter inactive
COC1CC(=O)C2OC(c3ccccc3)OCC2O1 (stereo not given)	none (no result: core dimer inh, CTSL1 counter, PP5 inh, PP1 counter)
O=C(NCCc1ccccc1)c1ccc2c(c1)S(=O)(=O)N=C1CCCCCN12	none (no result: core dimer inh, CTSL1 counter)
Cc1ccc(Nc2nc(NCc3ccco3)c3ccccc3n2)cc1	PP1 counter 20 | PP1 inh confirm inactive | PP5 inh counter inactive
COc1cnc(-c2ccccn2)nc1Sc1ccc(Cl)cc1	PP1 counter 34.9 | PP1 inh confirm 45.6 | PP5 inh counter inactive
CC(=O)Nc1ccc(C(=O)N2CCCCC2c2cc(C(=O)NCc3cccnc3)no2)cc1 (stereo not given)	none (no result: core dimer inh, CTSL1 counter, PP5 inh, PP1 counter)
COc1ccc(C(=O)Nc2ccc(Cl)cc2C(=O)N2CCCC(C)C2)cc1 (stereo not given)	PP1 counter 60 | PP1 inh confirm inactive | PP5 inh counter inactive
CN(C)c1ccc(C=Nc2ccccc2)cc1	none
O=C(c1ccncc1)N1CCN(S(=O)(=O)c2cccc(Cl)c2)CC1	none
CCCCNC(=O)C(c1ccc(OCC(=O)OC)c(C(=O)OC)c1)N(CCOC)C(=O)CCCCCN1C(=O)NC(c2ccc(-c3ccccc3)cc2)C(C(=O)OCc2ccccc2)=C1C (stereo not given)	PP1 counter 35 (no result: NadD inh, Myeloid diff MLP) | PP1 inh confirm 35 | PP5 inh counter inactive
O=C(Nc1ccc2nc(-c3ccccc3)[nH]c2c1)c1ccco1	none
CC(C)(C)c1ccc(OCCC(=O)OCC(=O)N2c3ccccc3NC(=O)C2(C)C)cc1	none
O=C(CCCN1C(=O)/C(=C/c2ccccc2Cl)SC1=S)NNC(=O)c1ccncc1	none
O=C(O)c1ccccc1-c1nc2cc(Cl)ccc2c(=O)n1O	PP1 counter 22 | PP1 inh confirm 24 | PP5 inh counter inactive
COc1cnc(-c2ccccn2)nc1Sc1ccccc1	PP5 inh 10.8, PP1 counter 55.0 (no result: Myeloid diff MLP) | PP1 inh confirm 48.2 | PP5 inh counter inactive
Cc1ccc(NC(=O)c2cc(-c3ccco3)on2)cc1	none
Cc1cc(SCC(=O)NC2CCCC2)nc2ccccc12	none
